From ChEMBL document CHEMBL1145192, “Discovery of a novel class of reversible non-peptide caspase inhibitors via a structure-based approach” (J Med Chem, 2005)
pIC50, pKi: −log10 of the molar value.

Key:
[1] = target: T1, Caspase-8 (Homo sapiens, UniProt Q14790); experiment: Inhibitory concentration against caspase-8 expressed in Escherichia coli. BL21(DE3) by fluorometric assay
[2] = target: T2, Caspase-7 (Homo sapiens, UniProt P55210); experiment: Inhibitory concentration against caspase-7 expressed in Escherichia coli. BL21(DE3) by fluorometric assay
T2 sequence (P55210 whole entry): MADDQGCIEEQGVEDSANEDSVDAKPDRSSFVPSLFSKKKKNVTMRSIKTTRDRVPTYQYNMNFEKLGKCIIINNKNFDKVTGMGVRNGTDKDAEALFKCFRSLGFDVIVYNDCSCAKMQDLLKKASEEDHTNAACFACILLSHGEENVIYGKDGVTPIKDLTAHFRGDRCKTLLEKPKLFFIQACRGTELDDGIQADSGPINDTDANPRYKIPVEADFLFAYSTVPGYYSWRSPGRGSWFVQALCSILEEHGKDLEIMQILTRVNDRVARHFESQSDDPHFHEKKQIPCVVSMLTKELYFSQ

[3] = target: T3, Caspase-3 (Homo sapiens, UniProt P42574); experiment: Inhibitory concentration against caspase-3 expressed in Escherichia coli. BL21(DE3) by fluorometric assay
T3 sequence (P42574 whole entry): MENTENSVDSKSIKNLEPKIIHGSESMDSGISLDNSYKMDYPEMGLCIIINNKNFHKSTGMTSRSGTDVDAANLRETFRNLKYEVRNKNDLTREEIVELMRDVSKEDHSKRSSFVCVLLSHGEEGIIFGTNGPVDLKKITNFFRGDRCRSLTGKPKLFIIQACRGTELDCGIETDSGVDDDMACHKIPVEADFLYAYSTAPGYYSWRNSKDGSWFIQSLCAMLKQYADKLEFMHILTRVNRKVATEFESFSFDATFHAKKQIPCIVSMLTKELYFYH

[4] = target: T1, Caspase-8; experiment: Binding affinity against caspase-8 expressed in Escherichia coli. BL21(DE3) by fluorometric assay
Method in brief: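 E. coli-expressed active caspase-8, titrated with Z-VAD-FMK, 25-50 nM, with 40 µM Ac-IETD-AFC in 10 mM phosphate buffer (pH 7.5), 10 mM NaCl. Fluorescence at ex 405 / em 505 nm, followed kinetically over 30 min at room temperature. Ki from Lineweaver-Burk double-reciprocal analysis over varied substrate concentrations, assuming competitive inhibition.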

T1 sequence (Q14790 217-374 limits assumed): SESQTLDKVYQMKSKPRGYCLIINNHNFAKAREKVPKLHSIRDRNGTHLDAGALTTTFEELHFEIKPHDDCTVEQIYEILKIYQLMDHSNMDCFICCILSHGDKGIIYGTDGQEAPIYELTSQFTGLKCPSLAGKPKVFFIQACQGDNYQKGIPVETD
T1 sequence (Q14790 385-479 limits assumed): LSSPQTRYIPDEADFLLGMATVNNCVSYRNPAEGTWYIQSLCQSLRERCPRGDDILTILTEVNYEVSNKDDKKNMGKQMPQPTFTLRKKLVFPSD

| Structure (SMILES) | pIC50 [1] | pIC50 [2] | pIC50 [3] | pKi [4] |
| --- | --- | --- | --- | --- |
| O=C(Sc1cccs1)c1csc(C2COc3ccccc3O2)n1 (configuration not stated) | 4.21 | < 3.70 |  |  |
| Cc1nc(C2COc3ccccc3O2)sc1C(=O)O (configuration not stated) | < 3.70 | < 3.70 | 3.89 |  |
| O=C(c1csc(C2COc3ccccc3O2)n1)N1CCOCC1 (configuration not stated) | < 3.70 | < 3.70 | 3.82 |  |
| O=C(O)c1csc(C2COc3ccccc3O2)n1 (configuration not stated) | 4.12 | 3.77 | < 3.70 |  |
| CN(C)C(=O)c1csc(C2COc3ccccc3O2)n1 (configuration not stated) | < 3.70 | < 3.70 | 3.89 |  |
| CCOC(=O)c1csc(C2COc3ccccc3O2)n1 (configuration not stated) |  |  |  | 4.52 |
| O=C(Oc1ccccc1)c1csc(C2COc3ccccc3O2)n1 (configuration not stated) | 4.22 | < 3.70 |  |  |
| O=C(Oc1ccc(Cl)cc1)c1csc(C2COc3ccccc3O2)n1 (configuration not stated) | < 3.70 | < 3.70 |  |  |
| FC(F)(F)c1cccc(-c2csc(C3COc4ccccc4O3)n2)c1 (configuration not stated) |  |  |  | 5.57 |
| O=C(NCc1ccco1)c1csc(C2COc3ccccc3O2)n1 (configuration not stated) | 4.22 | < 3.70 | 3.88 |  |
| CCOC(=O)c1ccc(N/C=C(\C#N)c2nc(-c3cc4cc([N+](=O)[O-])ccc4oc3=O)cs2)cc1 |  |  | < 4.00 |  |
| CCOC(=O)c1sc(C2COc3ccccc3O2)nc1C (configuration not stated) | < 3.70 | < 3.70 |  |  |
| COc1ccc(N/C=C(\C#N)c2nc(-c3cc4cc([N+](=O)[O-])ccc4oc3=O)cs2)cc1 |  |  | < 3.00 |  |
